# SIAE primary: human SIAE inhibitors, primary screen, biochemical, fluorescence polarization, FP-Rh probe, 1536-well HTS; Sialate O-acetylesterase (Homo sapiens), Q9HAT2; SIAE FP-Rh probe binding; inhibition, % at 9.66 µM; hit rate 0.69% among 370,000; AID 1053197, 2014;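 active means inhibition above a cutoff: mean of compounds within the control limits plus 3 SD of those, cut at about 17% in these data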;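 further: 0% = plate median of compound wells and 100% = probe without SIAE protein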
# Tn7 DDE FP: inhibitors of Tn7 peptide binding to fibrin DD(E), primary screen, biochemical, fluorescence polarization, human fibrin, Tn7 probe; Fibrinogen beta chain (Homo sapiens), P02675; FP displacement of FITC-Tn7 peptide from fibrin DD(E); 0% = median of compound wells per plate; inhibition, % at 8.3 µM; hit rate 0.13% among 370,000;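 active means inhibition above the mean of compounds falling within the control limits plus 3 SD of them, cut at about 14% in these data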;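 further: 0% = plate median of compound wells and 100% = 10 µM Aha-Tn7 peptide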
#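 assay system = human clot-derived fibrin DD(E) complex | quantity = Fibrin-DD(E) at 2 µM final | timing = 10 min preincubation, 3 h with tracer, room temperature | signal = fluorescence polarization | measure = percent inhibition | benchmarks = high control wells with 10 µM unlabelled Aha-Tn7 peptide (full inhibition) | replicates = singlicate testing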
# mABHD4 FP: ABHD4 inhibitors, primary screen, biochemical, fluorescence polarization, mouse | (Lyso)-N-acylphosphatidylethanolamine lipase (Mus musculus), Q8VD66 | purified mABHD4, FP-Rh probe fluorescence polarization | inhibition, % at 8.92 µM | hit rate 0.54% among 370,000;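 active means inhibition exceeding the mean over every tested compound plus 3 SD, cut at about 30% in these data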;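 further: 0% = plate median of compound wells and 100% = S159A mutant with DMSO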
# Target sequence (Q8VD66 whole entry, looked up): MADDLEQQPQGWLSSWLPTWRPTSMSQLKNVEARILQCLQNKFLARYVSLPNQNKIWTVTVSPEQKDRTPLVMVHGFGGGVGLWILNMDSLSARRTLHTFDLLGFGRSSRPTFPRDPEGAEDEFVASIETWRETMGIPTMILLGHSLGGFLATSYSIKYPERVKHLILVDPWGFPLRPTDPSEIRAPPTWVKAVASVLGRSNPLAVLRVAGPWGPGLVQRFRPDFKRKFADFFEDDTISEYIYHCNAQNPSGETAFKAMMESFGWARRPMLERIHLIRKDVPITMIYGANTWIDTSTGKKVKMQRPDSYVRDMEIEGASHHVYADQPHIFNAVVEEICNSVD
#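 assay system = mABHD4 protein | compound dosing = single nominal dose of 8.92 µM, 0.89% DMSO final | read-out basis = percent inhibition of probe binding, normalized to plate controls | schedule = Enzyme–compound pre-incubation 45 min, then probe 60 min, both 25 °C | detection = fluorescence polarization, excitation 525 nm, emission 598 nm, BODIPY TMR filters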
# HTRA1 inhibitor: HTRA1 serine protease inhibitors, primary screen, biochemical, fluorescence polarization, HTS; recombinant HTRA1, FP-rhodamine activity-based probe; inhibition, % at 5.96 µM; hit rate 0.5% among 340,000; AID 504803, 2011; in the data active means inhibition above about 36%;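 further: 0% = enzyme with DMSO and 100% = wells lacking enzyme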
# DDE Tn6 FP inh: inhibitors of Tn6 peptide binding to fibrin DD(E), primary screen, biochemical, fluorescence polarization, human fibrin, Tn6 probe. inhibition, % at 8.3 µM. AID 720509, 2013. hit rate 0.21% among 370,000. Fibrin DD(E) TRITC-Tn6 fluorescence polarization displacement;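 active means inhibition above a per-campaign cutoff: mean of compounds within control limits plus 3 SD, cut at about 15% in these data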;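 further: 0% = median of all compound wells on the plate and 100% = blocking peptide control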
# TCR CD3 inh: inhibitors of human TCR-CD3 interaction, primary screen, biochemical, fluorescence, TAMRA-labeled TCR probe; hit rate 0.37% among 360,000; T-cell receptor (TCR); inhibition, % at 9.4 µM; in the data active means inhibition above about 19%;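 further: recombinant mutant TCR 2C K166C tagged with TAMRA read by polarization; 0% = receptor in buffer alone and 100% = receptor with positive control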
# SIAE inh conf: human SIAE inhibitors, retest, confirmation, biochemical, fluorescence polarization, FP-Rh probe, triplicate; shares compounds with SIAE primary; SIAE FP-Rh activity-based probe; inhibition, % at 9.66 µM; hit rate 13% among 2,300; AID 1117263, 2014;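 active means mean inhibition of the replicates above the hit cutoff set in the primary screen, cut at about 17% in these data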;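 further: 0% = SIAE with DMSO and probe and 100% = probe without SIAE; inhibitors lower polarization as more probe stays unbound to SIAE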
# * marks the source's active call; other numbers are inactive results; / = no result given. Compounds with a hit are over-represented: about 1.8% of the library has one in this group of screens.
SMILES,SIAE primary,Tn7 DDE FP,mABHD4 FP,HTRA1 inhibitor,DDE Tn6 FP inh,TCR CD3 inh,SIAE inh conf
O=S(N1CCc2ccccc21)C12CC3CC(CC(C3)C1)C2 (configuration not stated),23*,-1,5,-3,-9,2,-2
COc1ccc2c(c1)CCCN2C(=O)C1CCCN(S(=O)(=O)c2ccc(C(C)(C)C)cc2)C1 (configuration not stated),-3,-3,-5,/,-10,/,/
COc1cc(CNc2cc(C)ccc2C)cc(OC)c1OC,24*,0,-5,3,3,2,0
COc1ccccc1CCNC(C)CCc1ccc(O)cc1 (configuration not stated),0,0,0,11,-4,0,/
O=C(OCC(=O)N1CCN(C(=O)c2ccco2)CC1)c1ccccc1NCCO,24*,5,4,7,3,-8,1
CCC[C@H](/C=C/C(=O)OC(C)(C)C)Sc1ccc(OC)cc1,1,9,2,/,2,/,/
Cc1cnc(CN(C)C(=O)c2ccc3oc(Cc4ccc(Cl)cc4)nc3c2)[nH]1,18*,-11,3,1,-4,1,0
Cc1ccc(CN(C)C(=O)c2ccc(S(=O)(=O)N3CCCCCC3)cc2)o1,17*,5,3,1,2,1,0
CCOCCCNCC(=O)N1CCN(S(=O)(=O)c2ccc(C)cc2)CC1,17*,-4,-2,6,6,-2,-1
Cc1ccc(-n2c(SCC(=O)Nc3ccccc3-c3ccccc3)nnc2-c2cccnc2)cc1,-1,-4,1,/,2,/,/
Cc1cnc(CN(C)C(=O)c2ccc3oc(Cc4ccccc4)nc3c2)[nH]1,2,-3,-2,2,8,8,/
CNC(=S)Nc1cccc(C(C)=O)c1,17*,1,8,3,-10,-1,2
O=[N+]([O-])c1ccc(-c2nc3ccc([N+](=O)[O-])cc3[nH]2)cc1,18*,-4,-10,-4,12,6,7
N#Cc1cc(F)cc(OC[C@@H](O)CN2CCC(C(O)(c3ccccc3)c3ccccc3)CC2)c1,-8,0,-5,/,2,/,/
COC(=O)[C@H](C(C)C)N1CCc2nnn(Cc3ccc(C)cc3)c2-c2cc(F)ccc2S1(=O)=O,-4,3,5,/,2,/,/
COc1ccc(C(=O)OCC(=O)c2ccc(C3CCCCC3)cc2)cc1,2,0,1,-8,5,6,/
COc1ccc(N2CCC(CNC(=S)Nc3c(C)cc(C)cc3C)C2)cc1 (configuration not stated),18*,0,12,10,1,7,6
COc1ccc(CCNC(=O)CNCC(c2ccccc2)N(C)C)cc1OC (configuration not stated),19*,-5,14,10,1,-2,1
O=C(NCc1cccs1)c1ccccc1,1,-3,2,0,0,9,/
O=C(CSc1nnc(-c2cccnc2)n1Cc1ccco1)Nc1ccc(F)cc1Cl,0,2,-8,/,2,/,/
Cc1[nH]n(-c2ccc(Br)cc2)c(=O)c1/C=N/NC(=O)c1ccccc1,17*,-3,8,14,-2,4,2
Cc1ccc(NS(=O)(=O)c2ccc3c(c2)NC(=O)CCS3)c(Cl)c1,1,-2,12,-6,-2,1,/
O=C(NCC(=O)N1CCN(c2ncccn2)CC1)c1ccc(F)cc1,22*,-6,0,11,4,-6,-5
CCOC(=O)/C=C(\C)Sc1cc(O)c2ccccc2c1O,18*,-2,34*,20,-70,-8,-1

# Bioassay records: PubChem BioAssay, The Scripps Research Institute Molecular Screening Center
